Numbered stars: 1 amine (or outer) side, 2 acyl side, 3 side chain; on linkers, the order of the positions; unused ones are H or OH. Bridge positions count the residues as written; N and C are the ends. Square brackets hold non-standard residues; d marks the D form. Peptide text beside a SMILES is read from it. I, II: the chains in the order shown. * marks the point of attachment. X3 = CC[C@H](C)[C@@H](C(=O)*)N(C(=O)[C@H](CCCNC(=N)N)NC(=O)CCCCCNC(=O)[C@@H](N)CCCNC(=N)N)C(=O)[C@H](CCCNC(=N)N)NC(=O)CCCCCNC(=O)[C@@H](N)CCCNC(=N)N; Succinimide(1-C2H4CO,3-yl) = O=C1CC([*:1])C(=O)N1CCC(=O)[*:2]; X2 = O=C(OCCOCCN[*:1])[*:2]
Experiments:
Klebsiella pneumoniae [1] = assay: Antibacterial activity against multi-drug resistant Klebsiella pneumoniae NMI 3081/09 assessed as reduction in microbial growth incubated for 20 hrs; type: functional; details: NMI 3081/09, 20 h
Method in brief: (§1)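 Broth microdilution MIC (modified Hancock protocol) in non-binding polystyrene plates. Inoculum ~2 × 10^5 CFU/mL in Mueller-Hinton broth with Mg²⁺ and Ca²⁺ at 4 mg/L each. Compounds dissolved in water, diluted in 0.01% acetic acid/0.2% BSA (final), added as 10× stocks. Covered plates incubated 20 h at 35 °C (± 2 °C) with 220 rpm circular shaking before MIC read.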

Klebsiella pneumoniae [2] = assay: Antibacterial activity against Klebsiella pneumoniae ATCC 13883 assessed as reduction in microbial growth incubated for 20 hrs; type: functional; details: ATCC 13883, 20 h
Method in brief: (§2)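 Broth microdilution MIC after a modified Hancock protocol for cationic peptides, in non-binding polystyrene plates. Inoculum ~2 × 10^5 CFU/mL in Mueller-Hinton broth with Mg²⁺ and Ca²⁺ at 4 mg/L each. Compounds dissolved in water, diluted in 0.01% acetic acid, 0.2% BSA (final), added as 10× aliquots. Covered plates incubated 20 h at 35 °C (± 2 °C) with shaking at 220 rpm. MIC read as lowest inhibiting concentration.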

Escherichia coli [3] = assay: Antibacterial activity against multi-drug resistant Escherichia coli NMI 3898/15 assessed as reduction in microbial growth incubated for 20 hrs; type: functional; details: NMI 3898/15, 20 h; method in brief: as §1
[4] = Hemolytic activity against RBC (unknown origin) at 100 uM; type: ADME, cell-based, Erythrocyte; details: red blood cells (erythrocytes); read-out: Activity
Klebsiella pneumoniae [5] = assay: Antibacterial activity against multi-drug resistant Klebsiella pneumoniae NMI 2697/14 assessed as reduction in microbial growth incubated for 20 hrs; type: functional; details: NMI 2697/14, 20 h; method in brief: as §1
Acinetobacter baumannii = assay: Antibacterial activity against Acinetobacter baumannii ATCC 19606 assessed as reduction in microbial growth incubated for 20 hrs; type: functional; details: ATCC 19606 = CIP 70.34 = JCM 6841, 20 h; method in brief: as §2
Pseudomonas aeruginosa = assay: Antibacterial activity against Pseudomonas aeruginosa PAO1 assessed as reduction in microbial growth incubated for 20 hrs; type: functional; details: PAO1, 20 h; method in brief: as §2
Escherichia coli [6] = assay: Antibacterial activity against multi-drug resistant Escherichia coli NMI 3548/14 assessed as reduction in microbial growth incubated for 20 hrs; type: functional; details: NMI 3548/14, 20 h; method in brief: as §1
Escherichia coli [7] = assay: Antibacterial activity against Escherichia coli lacking a functional SbmA assessed as reduction in microbial growth incubated for 20 hrs; method in brief: as §2
Escherichia coli [8] = assay: Antibacterial activity against Escherichia coli ATCC 25922 assessed as reduction in microbial growth incubated for 20 hrs; type: functional; details: ATCC 25922, 20 h; method in brief: as §1
Staphylococcus aureus = assay: Antibacterial activity against Staphylococcus aureus ATCC 29213 assessed as reduction in microbial growth incubated for 20 hrs; type: functional; details: ATCC 29213, 20 h; method in brief: as §2

Compound | MIC (Klebsiella pneumoniae [1]) [mg/L] | MIC (Klebsiella pneumoniae [2]) [mg/L] | MIC (Escherichia coli [3]) [mg/L] | hemolysis at 100 µM [4] [%] | MIC (Klebsiella pneumoniae [5]) [mg/L] | MIC (Acinetobacter baumannii) [mg/L] | MIC (Pseudomonas aeruginosa) [mg/L] | MIC (Escherichia coli [6]) [mg/L] | MIC (Escherichia coli [7]) [mg/L] | MIC (Escherichia coli [8]) [mg/L] | MIC (Staphylococcus aureus) [mg/L]
CC[C@H](C)[C@H](NC(=O)[C@@H]1CCCN1C(=O)[C@H](CCCNC(=N)N)NC(=O)[C@@H]1CCCN1C(=O)[C@H](Cc1cnc[nH]1)NC(=O)[C@H](CO)NC(=O)[C@@H](NC(=O)[C@@H]1CCCN1C(=O)[C@H](CCCNC(=N)N)NC(=O)[C@@H]1CCCN1C(=O)[C@H](CO)NC(=O)[C@H](Cc1ccc(O)cc1)NC(=O)[C@@H]1CCCN1C(=O)[C@H](CCCNC(=N)N)NC(=O)[C@@H]1CCCN1C(=O)[C@H](CCCNC(=N)N)NC(=O)CCCCCNC(=O)[C@@H](N)CCCNC(=N)N)[C@@H](C)O)C(=O)N[C@@H](CCCNC(=N)N)C(=O)N[C@H](C(N)=O)C(C)C | > 64 | > 64 | 32 to 64 | < 1 | > 64 | 64 | > 64 | 32 to 64 | > 64 | > 64 | > 64
CC[C@H](C)[C@H](NC(=O)[C@H](CCCCN)NC(=O)[C@H]([C@@H](C)CC)N(C(=O)[C@H](CCCNC(=N)N)NC(=O)CCCCCNC(=O)[C@@H](N)CCCNC(=N)N)C(=O)[C@H](CCCNC(=N)N)NC(=O)CCCCCNC(=O)[C@@H](N)CCCNC(=N)N)C(=O)N[C@@H](CC(C)C)C(=O)N[C@@H](Cc1ccccc1)C(=O)N[C@@H](CCC(N)=O)C(=O)N[C@@H](CC(N)=O)C(=O)N[C@@H](CCCNC(=N)N)C(=O)N[C@@H](CCCNC(=N)N)C(=O)N[C@@H](CCSC)C(=O)N[C@@H](CCCCN)C(=O)N[C@@H](Cc1c[nH]c2ccccc12)C(=O)N[C@@H](CCCCN)C(=O)N[C@@H](CCCCN)C(=O)N[C@@H](CSC1CC(=O)N(CCC(=O)NCCOCCOC(=O)N[C@@H](CS)C(=O)N[C@H](C(=O)N[C@@H](CS)C(=O)N[C@H](C(=O)N[C@H](C(=O)N[C@@H](C)C(=O)N[C@@H](CS)C(=O)N[C@@H](C)C(=O)N[C@@H](CS)C(=O)N[C@H](C(N)=O)[C@@H](C)O)[C@@H](C)O)[C@@H](C)O)[C@@H](C)O)C1=O)C(N)=O (stereo partly drawn) (I: X3-KILFQNRRMKWKKC-NH2 / II: [X2]CTCTTACACT-NH2; linker I:14-II:N via Succinimide(1-C2H4CO,3-yl)) | 8 to 16 | 64 | 16 | < 1 | 16 to 32 | 16 | 32 | 4 to 8 | 32 | 32 | > 64
CC[C@H](C)[C@H](NC(=O)[C@H](CCCCN)NC(=O)[C@H]([C@@H](C)CC)N(C(=O)[C@H](CCCNC(=N)N)NC(=O)CCCCCNC(=O)[C@@H](N)CCCNC(=N)N)C(=O)[C@H](CCCNC(=N)N)NC(=O)CCCCCNC(=O)[C@@H](N)CCCNC(=N)N)C(=O)N[C@@H](CC(C)C)C(=O)N[C@@H](Cc1ccccc1)C(=O)N[C@@H](CCC(N)=O)C(=O)N[C@@H](CC(N)=O)C(=O)N[C@@H](CCCNC(=N)N)C(=O)N[C@@H](CCCNC(=N)N)C(=O)N[C@@H](CCSC)C(=O)N[C@@H](CCCCN)C(=O)N[C@@H](Cc1c[nH]c2ccccc12)C(=O)N[C@@H](CCCCN)C(=O)N[C@@H](CCCCN)C(=O)N[C@@H](CS)C(=O)N[C@H](C(=O)N[C@@H](CS)C(=O)N[C@H](C(=O)N[C@H](C(=O)N[C@@H](C)C(=O)N[C@@H](CS)C(=O)N[C@@H](C)C(=O)N[C@@H](CS)C(=O)N[C@H](C(N)=O)[C@@H](C)O)[C@@H](C)O)[C@@H](C)O)[C@@H](C)O (X3-KILFQNRRMKWKKCTCTTACACT-NH2) | 16 | > 64 | 32 | < 1 | ≥ 64 | 16 to 32 | 32 | 8 to 16 | 64 | 64 | > 64
